In the library only some 2.8% were active in any assay of this set; here they are far more common.
PAFAH2 FP inh: inhibitors of human PAFAH2; AID 492956; recombinant PAFAH2, FP-rhodamine activity probe, fluorescence polarization; inhibition, % at 3.39 µM; 0.99% of 340,000 active;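 active = inhibition above the mean over all tested compounds plus 3 SD, cut at about 30% in these data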;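 also: inhibitors block probe labeling of enzyme so polarization drops; 0% = enzyme with DMSO and 100% = wells lacking PAFAH2 protein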
pPAFAH inh: inhibitors of human plasma PAF acetylhydrolase (pPAFAH); Q13093; recombinant pPAFAH, FP-rhodamine probe fluorescence polarization; inhibition, % at 3.39 µM; 1.5% of 330,000 active; AID 463082;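 active = inhibition above the mean inhibition across the screen plus 3 SD, cut at about 25% in these data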;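 also: inhibitors block binding of the rhodamine activity-based probe so polarization drops; 0% = enzyme with DMSO and 100% = wells lacking pPAFAH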
PAFAH1B3 FP inh: PAFAH1B3 (human) inhibition | 0.28% of 340,000 active | inhibition, % at 3.39 µM | Q15102 | recombinant PAFAH1B3, FP-rhodamine probe, fluorescence polarization;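 active = inhibition above the screen-wide average of all tested compounds plus 3 SD, cut at about 25% in these data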;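 also: 0% = enzyme with DMSO only and 100% = wells lacking PAFAH1B3 protein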
Target sequence (Q15102 whole entry, looked up): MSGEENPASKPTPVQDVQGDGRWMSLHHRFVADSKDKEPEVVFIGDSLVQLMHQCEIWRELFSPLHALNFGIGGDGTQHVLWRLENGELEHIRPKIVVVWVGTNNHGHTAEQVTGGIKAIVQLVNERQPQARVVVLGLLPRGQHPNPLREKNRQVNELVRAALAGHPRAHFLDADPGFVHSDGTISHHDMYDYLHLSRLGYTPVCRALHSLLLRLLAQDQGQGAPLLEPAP
ASAP1 inh: inhibitors of human ASAP1 ArfGAP activity | Q9ULH1 | ASAP1-stimulated ARF1 GTP hydrolysis, GDP FP detection | inhibition, % at 16.5 µM | 0.19% of 360,000 active; in the data active = inhibition above about 25%;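 also: 0% = vehicle with enzyme and substrate and 100% = no enzyme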
ARFGAP1 inhibitor: inhibitors of rat ARFGAP1; Arfgap1-stimulated ARF1 GTP hydrolysis, GDP FP detection; inhibition, % at 16.5 µM; 0.26% of 360,000 active;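 active = inhibition above a per-plate limit, mean inhibition of low control wells plus 3 SD, cut at about 25% in these data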;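 also: 0% = DMSO wells with enzyme and 100% = wells lacking Arfgap1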
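material = rat Arfgap1 catalytic domain, aa 1-136 | also added = human ARF1(Δ1-17)-GTP substrate | compound dosing = one concentration, 16.5 µM, DMSO 1.26% | times = GTP hydrolysis reaction 2 h at 25 °C | measured by = FP, GDP Alexa 633 tracer displaced from anti-GDP antibody, 620/688 nm | evaluation = percent inhibition of Arfgap1-stimulated GTP hydrolysis | replication = single well per compound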
PAFAH1B2 inh: blocks human PAF acetylhydrolase 1b catalytic subunit 2. P68402. recombinant PAFAH1B2, FP-rhodamine activity probe, fluorescence polarization. inhibition, % at 3.39 µM. 1.2% of 340,000 active. AID 492953;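 active = inhibition above the mean of all tested compounds plus 3 SD, cut at about 24% in these data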;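 also: 0% = enzyme with DMSO and 100% = wells lacking PAFAH1B2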
Target sequence (P68402 whole entry, looked up): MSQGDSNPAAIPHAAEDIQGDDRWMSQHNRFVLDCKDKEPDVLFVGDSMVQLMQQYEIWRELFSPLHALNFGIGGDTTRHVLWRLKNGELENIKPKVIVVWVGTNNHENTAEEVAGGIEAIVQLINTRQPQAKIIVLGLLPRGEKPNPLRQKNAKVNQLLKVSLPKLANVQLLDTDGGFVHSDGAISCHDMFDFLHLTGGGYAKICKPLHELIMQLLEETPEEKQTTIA
* = called active by the depositor; · = not tested or not shown.

SMILES	PAFAH2 FP inh	pPAFAH inh	PAFAH1B3 FP inh	ASAP1 inh	ARFGAP1 inhibitor	PAFAH1B2 inh
COc1ccc(NS(=O)(=O)c2cccc(NC(=O)CCS(=O)(=O)c3ccccc3)c2)cc1	8	34*	0	6	0	3
COc1ccc(OC)c(CCNC(=O)c2ccc(CS(=O)(=O)c3ccc(Br)cc3)o2)c1	7	3	7	-10	4	27*
C/C(=N/NC(=O)CN1CCN(S(=O)(=O)c2ccc(C)cc2)CC1)c1cccc(O)c1	-5	4	6	-4	3	25*
Clc1ccc(CNc2nc(CN3CCOCC3)nc3scc(-c4ccccc4)c23)cc1	-1	33*	9	-1	-11	7
Cc1cc(NC(=O)CSCC(=O)Nc2cc(C(F)(F)F)ccc2N2CCOCC2)no1	-5	2	1	-9	4	26*
CCCNC(=O)C1(C)CCN(C(=O)C(c2ccccc2)c2ccccc2)C1 (stereo unspecified)	·	·	·	-8	17	·
CC(C)CC1(C)NC(=O)N(CC(=O)N2C(C)CCCC2C)C1=O (stereo unspecified)	-5	-1	4	1	-1	-2
COc1ccc(-c2nc3c(C)cc(Br)cn3c2CC2CCCCC2)cc1OC	·	·	·	0	-3	·
CCOC(=O)NC(=O)CSc1nnnn1-c1ccccc1	7	-2	1	0	2	3
COc1ccc(/C(N)=N/OC(=O)CSc2ccccc2)cc1	8	5	9	14	9	29*
C#CCN1CC(COCCCC)Oc2cccc(F)c2S1(=O)=O (stereo unspecified)	·	·	·	5	19	·
Cc1ccc(NC(=O)CNc2cccc(S(=O)(=O)N3CCCCC3)c2)cc1F	-5	31*	2	-10	-17	-2
O=Cc1cccc(OC(=O)/C=C/c2ccco2)c1	15	30*	9	-4	-2	5
CC1(C)CC2(CC(c3ccccc3F)c3ccc(O)c(O)c3O2)NC(=S)N1 (stereo unspecified)	-1	33*	-3	-1	6	7
COCCCOc1cc(NCc2ccccc2)c2ncn(C(C)C)c2c1	2	9	2	0	3	8
CC1CC2(C)C(=CC1=O)CCC1C2C(O)CC2(C)C1CCC2(O)C(=O)CO (stereo unspecified)	0	·	0	-2	13	-3
O=C(c1ccc(F)cc1)C1CCN(S(=O)(=O)c2ccccc2)CC1	-1	3	-1	-12	7	3
O=S(=O)(NC1CCCCCCC1)c1ccccc1	3	6	2	0	-5	11
CC(C)CN(C(=O)COC(=O)CSc1ccc([N+](=O)[O-])cc1)C1CCS(=O)(=O)C1 (stereo unspecified)	3	4	6	-4	-10	25*
CCOC(=O)c1sc(=S)n(-c2ccc(OC)cc2)c1C	·	11	·	1	-1	·
Cc1ccc(SCC(=O)OC(C)C(=O)NCc2ccccc2)cc1C (stereo unspecified)	3	34*	3	3	-4	6
CSCCC(NC(=O)c1ccccc1Cl)C(=O)N(C)CC(=O)Nc1ccc(N2CCOCC2)cc1 (stereo unspecified)	4	29*	2	-5	-2	5
O=C(O)c1ccc(-n2cccc2/C=C2/SC(=O)N(CC(=O)N3CCCC3)C2=O)cc1	38*	34*	23	-21	-6	12
COc1ccccc1Nc1nc2ccccc2n1C	3	28*	0	8	2	-1
CC(OCC(O)CN(C)Cc1nc2ccccc2c(=O)[nH]1)c1ccc(Cl)cc1 (stereo unspecified)	1	7	-3	-3	-3	28*
COc1cc(/C=C/C(=O)OCC(=O)N(CC(C)C)c2c(N)n(Cc3ccccc3)c(=O)[nH]c2=O)ccc1O	8	·	4	9	-4	4
COCOCCn1cc(CN2CCS(=O)(=O)N(Cc3ccc(-c4ccc(OC)nc4)cc3)C(C(C)C)C2=O)nn1 (stereo unspecified)	·	·	·	14	-4	·
CC(=O)Nc1ccc(CN2C(=O)C(C)(C)ON=C2c2ccc(NC(C)=O)cc2)cc1	·	·	·	4	1	·
COc1ccc2c(c1)CCc1c-2n[nH]c1C(=O)NCCC(C)C	7	8	0	0	6	5
COC(=O)C1=C(C)N(Cc2ccc(C(F)(F)F)cc2)C(=NCc2ccccc2)NC1c1cccc(F)c1 (stereo unspecified)	·	·	·	-8	2	·
